Test results published in PMC12164861 (Drug Design, Development and Therapy, 2025).

How the values were obtained:
albumin = details: cited from earlier work
[1] = cited from earlier work
[2] = Teicoplanin steady-state plasma trough concentration; assay type: in vivo, human; details: for teicoplanin Cmin: median (interquartile range)
Summary of the method: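 Retrospective cohort of adult ICU patients (Jan 2018–Dec 2023) under therapeutic drug monitoring of the test compound. Venous blood was drawn just before the next dose after at least 6 doses (steady state). Total plasma concentration was measured by HPLC, linear range 3.125–100.0 µg/mL. Target was Cmin ≥ 15.0 μg/mL. Non-normal data are given as median (interquartile range), counts as rate (%).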

Row | Compound | albumin binding (albumin) | probability of target attainment (PTA) ([1]; model-based simulations, higher-dose regimens (12 mg/kg), MIC up to 0.5 mg/L, elderly critically ill patients with pneumonia) | probability of target attainment (PTA) of target Cmin ([1]; simulations, standard dosage regimen, critically ill patients with severe renal dysfunction (eGFR ≤30 mL/min/1.73 m²)) [%] | percentage of teicoplanin Cmin >30.0 μg/mL ([2]; all values (64/404)) [%] | teicoplanin Cmin ([2]; patients who did not use caspofungin) | teicoplanin Cmin ([2]; patients who did not use voriconazole) | teicoplanin Cmin ([2]; patients who used caspofungin) | teicoplanin Cmin ([2]; patients who used voriconazole) | percentage of teicoplanin Cmin >30.0 μg/mL ([2]; patients with fungal co-infection) [%] | percentage of teicoplanin Cmin >30.0 μg/mL ([2]; patients without fungal infection) [%] | percentage of teicoplanin Cmin reaching the target (≥15.0 μg/mL) ([2]; year 2018 (12/50)) [%] | percentage of teicoplanin Cmin reaching the target (≥15.0 μg/mL) ([2]; year 2019 (11/18)) [%] | percentage of teicoplanin Cmin reaching the target (≥15.0 μg/mL) ([2]; year 2020 (26/40)) [%] | percentage of teicoplanin Cmin reaching the target (≥15.0 μg/mL) ([2]; year 2021 (34/49)) [%] | percentage of teicoplanin Cmin reaching the target (≥15.0 μg/mL) ([2]; year 2022 (66/88)) [%] | percentage of teicoplanin Cmin reaching the target (≥15.0 μg/mL) ([2]; year 2023 (123/159)) [%]
1 | CC[C@H](C)C[C@H](C)CCCCCCCCC(=O)N[C@H]1C[C@@H](O)[C@@H](NCCN)NC(=O)[C@@H]2[C@@H](O)CCN2C(=O)[C@H]([C@H](O)CCN)NC(=O)[C@H]([C@H](O)[C@@H](O)c2ccc(O)cc2)NC(=O)[C@@H]2C[C@@H](O)CN2C(=O)[C@H]([C@@H](C)O)NC1=O [Caspofungin] | ≈ 97% | – | – | – | – | – | – | – | – | – | – | – | – | – | – | –
2 | C[C@@H](c1ncncc1F)[C@](O)(Cn1cncn1)c1ccc(F)cc1F [voriconazole] | 58% | – | – | – | – | – | – | – | – | – | – | – | – | – | – | –
3 | Teicoplanin | – | at least 85% | 52.8 | 15.8 | 19.67 (12.38, 25.45) μg/mL | 19.74 (13.22, 26.18) μg/mL | 20.12 (14.67, 26.68) μg/mL | 18.48 (10.84, 24.24) μg/mL | 20.3 | 12.0 | 24.0 | 61.1 | 65.0 | 69.4 | 75.0 | 77.4
